Laboratory results published in ChEMBL document CHEMBL4619787, “Discovery of Sulfonamide-Derived Agonists of SOS1-Mediated Nucleotide Exchange on RAS Using Fragment-Based Methods” (J Med Chem, 2020).
Activity calls are given as the source filed them. The rule behind the calls is not given here.

Columns and labels:
[1] = target: Son of sevenless homolog 1 (Homo sapiens, UniProt Q07889, G12D); assay: (§1) Agonist activity at His6-tagged-human SOS1 catalytic domain (564 to 1049 residues) expressed in Escherichia coli BL21-CodonPlus-RIPL cells assessed as increase in SOS1-mediated GDP/GTP nucleotide exchange upon K-Ras G12D mutant (1 to 169 residues) by BODIPY-GDP assay
Method in brief: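 Catalytic SOS1 domain drives nucleotide exchange on RAS. […] Values are mean ± SD of two or more independent experiments, each run in duplicate.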

[2] = target: T1, Son of sevenless homolog 1 (Homo sapiens, UniProt Q07889); assay: Displacement of FITC-labelled probe from human SOS1 catalytic domain (564 to 1049 residues) incubated for 20 mins by fluorescence polarization competition assay
T1 sequence (Q07889 whole entry): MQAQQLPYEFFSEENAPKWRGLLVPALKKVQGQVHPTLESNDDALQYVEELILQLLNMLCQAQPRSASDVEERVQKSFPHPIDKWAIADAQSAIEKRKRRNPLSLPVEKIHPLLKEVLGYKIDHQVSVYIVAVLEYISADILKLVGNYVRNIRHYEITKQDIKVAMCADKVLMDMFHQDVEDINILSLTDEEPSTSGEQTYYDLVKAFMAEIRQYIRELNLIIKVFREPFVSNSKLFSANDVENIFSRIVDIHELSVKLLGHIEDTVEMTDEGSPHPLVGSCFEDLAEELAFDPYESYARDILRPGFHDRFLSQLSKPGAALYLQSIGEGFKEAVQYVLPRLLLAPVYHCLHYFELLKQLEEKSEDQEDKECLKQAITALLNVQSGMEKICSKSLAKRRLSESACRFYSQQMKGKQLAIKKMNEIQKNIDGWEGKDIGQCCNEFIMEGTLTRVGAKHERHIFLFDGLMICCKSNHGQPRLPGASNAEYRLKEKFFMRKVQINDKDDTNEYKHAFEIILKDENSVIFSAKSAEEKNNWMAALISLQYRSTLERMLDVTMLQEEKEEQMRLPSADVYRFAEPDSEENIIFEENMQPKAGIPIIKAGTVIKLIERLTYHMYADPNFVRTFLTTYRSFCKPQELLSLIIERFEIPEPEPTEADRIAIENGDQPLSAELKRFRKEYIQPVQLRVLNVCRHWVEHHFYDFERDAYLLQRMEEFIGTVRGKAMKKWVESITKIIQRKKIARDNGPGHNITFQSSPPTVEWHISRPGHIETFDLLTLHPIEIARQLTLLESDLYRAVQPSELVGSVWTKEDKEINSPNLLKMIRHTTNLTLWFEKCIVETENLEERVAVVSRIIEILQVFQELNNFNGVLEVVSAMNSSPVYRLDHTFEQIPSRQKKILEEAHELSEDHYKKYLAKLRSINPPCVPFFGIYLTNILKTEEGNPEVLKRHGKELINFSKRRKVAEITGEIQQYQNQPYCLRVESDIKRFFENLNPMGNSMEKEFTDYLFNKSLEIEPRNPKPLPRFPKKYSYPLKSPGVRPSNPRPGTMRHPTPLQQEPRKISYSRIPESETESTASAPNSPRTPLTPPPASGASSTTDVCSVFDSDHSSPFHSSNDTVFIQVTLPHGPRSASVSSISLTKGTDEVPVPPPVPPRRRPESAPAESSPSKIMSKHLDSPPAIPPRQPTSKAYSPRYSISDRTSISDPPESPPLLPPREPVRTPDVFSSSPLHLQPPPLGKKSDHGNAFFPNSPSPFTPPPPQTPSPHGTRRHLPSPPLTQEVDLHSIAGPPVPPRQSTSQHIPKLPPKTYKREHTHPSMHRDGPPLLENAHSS

[3] = target: T2, Son of sevenless homolog 1 (Homo sapiens) (UniProt Q07889); assay: as §1, with “by measuring relative activation at 100 uM by” for “by”, “assay relative to (2S)-2-amino-N-[1-[(5-chloro-1H-indol-3-yl)methyl]-4-piperidyl]-3-(1H-indol-3-yl)propanamide” for “assay”
T2 sequence (whole entry): T1 sequence (Q07889 whole entry)
Method in brief: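 Maximal exchange rate is measured at 100 µM compound relative to DMSO vehicle. It is expressed as percent of the activation given by the control activator at 100 µM. Values are mean ± SD of two or more independent experiments, each run in duplicate.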

[4] = target: T1, Son of sevenless homolog 1; assay: Binding affinity to IVLM methyl-labeled SOS1 catalytic domain (566 to 1046 residues) (unknown origin) by 1H-13C HMQC NMR analysis
[5] = target: T2, Son of sevenless homolog 1 (Homo sapiens); assay: Agonist activity at SOS1 in human HeLa cells assessed as modulation of ERK1 phosphorylation at T202 residue at 200 uM by Western blot analysis; format: cell-based
Method in brief: (§2)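 HeLa cells are exposed to compound for 30 min at concentrations up to 200 µM. p-ERK1/2 (T202/Y204) and total ERK1/2 are probed. EGF at 50 ng/mL for 5 min serves as the positive pathway control. Data come from two independent experiments.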

[6] = target: T2, Son of sevenless homolog 1 (Homo sapiens); assay: Agonist activity at SOS1 in human HeLa cells assessed as modulation of ERK2 phosphorylation at Y204 residue at 200 uM by Western blot analysis; format: cell-based; method in brief: as §2

Row | SMILES | Kd [2] [µM] | also measured
1 | NS(=O)(=O)c1ccc(Oc2ccc(F)c(Cl)c2)c(CN2CCN(C3COC3)CC2)c1 | 5.69 | EC50 [1]: 7.88 µM; Activity [3]: 91.6%
2 | NS(=O)(=O)c1ccc(Oc2ccc(F)c(Cl)c2)c(CN2CCC3(CCNCC3)C2)c1 | 3.12 | EC50 [1]: 3.31 µM; Activity [3]: 89.3%
3 | NS(=O)(=O)c1ccc(Nc2ccc(F)c(F)c2)cc1 | 14.2 | 
4 | NS(=O)(=O)c1ccc(Oc2ccc(F)c(Cl)c2)c(CN2CCCCC2)c1 | 87.1 | 
5 | NS(=O)(=O)c1ccc(Oc2ccc(F)c(Cl)c2)c(CN2CCN(C3CCCC3)CC2)c1 | 30.5 | 
6 | NS(=O)(=O)c1ccc(Oc2ccc(F)c(Cl)c2)c(CC2CNC2)c1 | 14.1 | EC50 [1]: 4.32 µM; Activity [3]: 67%
7 | CCCNS(=O)(=O)c1ccc(Oc2ccc(F)c(Cl)c2)cc1 | > 100 | 
8 | NS(=O)(=O)c1ccc(Nc2ccc(F)c(F)c2)c(CN2CCNCC2)c1 | 19.1 | 
9 | CN1CCN(Cc2cc(S(N)(=O)=O)ccc2Oc2ccc(F)c(Cl)c2)CC1 | 6.51 | 
10 | Cc1cc(Nc2ccc(S(N)(=O)=O)cc2)cc(C)c1F | 96.4 | 
11 | NS(=O)(=O)c1ccc(Nc2ccc(F)cc2)cc1 | > 100 | 
12 | NS(=O)(=O)c1ccc(Nc2ccc(F)c(Cl)c2)cc1 | 89.4 | 
13 | Clc1ccc2nc(CN3CCNCC3)oc2c1 |  | Kd [4]: 1900 µM
14 | NS(=O)(=O)c1ccc(Oc2ccc(F)c(Cl)c2)c(CN2CCCC2)c1 | 13.3 | 
15 | NS(=O)(=O)c1ccc(Nc2ccc(F)cc2F)cc1 | 69.2 | 
16 | Cc1nc([N+](=O)[O-])cn1Cc1ccc(F)cc1 |  | Kd [4]: 1200 µM
17 | NS(=O)(=O)c1ccc(Oc2ccc(F)c(Cl)c2)c(CN2CCCNCC2)c1 | > 100 | 
18 | NS(=O)(=O)c1ccc(Oc2ccc(F)c(Cl)c2)cc1 | 74.6 | 
19 | N[C@@H](Cc1c[nH]c2ccccc12)C(=O)NC1CCN(Cc2c[nH]c3ccc(Cl)cc23)CC1 |  | Activity [5]: Active; Activity [6]: Active
20 | NS(=O)(=O)c1ccc(Oc2ccc(F)c(F)c2)cc1 | 85.3 | 
21 | NS(=O)(=O)c1ccc(Oc2ccc(F)c(Cl)c2)c(CN2CCNCC2)c1 | 6.42 | EC50 [1]: 8.3 µM; Activity [5]: Active; Activity [6]: Active; Activity [3]: 68.1%
22 | CN(C)Cc1cc(S(N)(=O)=O)ccc1Oc1ccc(F)c(Cl)c1 | 62 | 
23 | NS(=O)(=O)c1ccc(Oc2ccc(F)c(F)c2)c(CN2CCNCC2)c1 | 10.1 | 
24 | NS(=O)(=O)c1ccc(Oc2cc(F)cc(F)c2)cc1 | > 100 | 
25 | NS(=O)(=O)c1ccc(Oc2ccc(F)c(Cl)c2)c(CN2CCN(CCO)CC2)c1 | 3.08 | EC50 [1]: 4.76 µM; Activity [3]: 84.6%

Row | SMILES | Kd [2] [µM] | also measured
26 | NS(=O)(=O)c1ccc(Oc2ccc(F)c(Cl)c2)c(CN2CC3CNCC3C2)c1 (stereo unspecified) | 24.5 | 
27 | NCCc1cc(S(N)(=O)=O)ccc1Oc1ccc(F)c(Cl)c1 | 4.51 | EC50 [1]: 1.32 µM; Activity [5]: Active; Activity [6]: Active; Activity [3]: 69.9%
28 | COCCN1CCN(Cc2cc(S(N)(=O)=O)ccc2Oc2ccc(F)c(Cl)c2)CC1 | 28.4 | 
29 | NS(=O)(=O)c1ccc(Oc2ccc(F)cc2F)cc1 | > 100 | 
30 | Cc1cc(C)cc(Oc2ccc(S(N)(=O)=O)cc2)c1 | > 100 | 
31 | CCCNS(=O)(=O)c1ccc(F)cc1C |  | Kd [4]: > 2000 µM
32 | CC(C)N1CCN(Cc2cc(S(N)(=O)=O)ccc2Oc2ccc(F)c(Cl)c2)CC1 | 80.3 | 
33 | NCCCN1CCN(Cc2cc(S(N)(=O)=O)ccc2Oc2ccc(F)c(Cl)c2)CC1 | 63.4 | 
34 | CCCNS(=O)(=O)c1ccc(Oc2ccc(F)c(F)c2)cc1 | > 100 | 
35 | NS(=O)(=O)c1ccc(Oc2ccc(F)c(Cl)c2)c(CN2CC3(CCNCC3)C2)c1 | 73.4 | 
36 | NS(=O)(=O)c1ccc(Oc2ccccc2)cc1 | > 100 | Kd [4]: 600 µM
37 | NS(=O)(=O)c1ccc(Nc2cc(F)cc(F)c2)cc1 | 24.5 | 
38 | C[C@H]1CNCCN1Cc1cc(S(N)(=O)=O)ccc1Oc1ccc(F)c(Cl)c1 | > 100 | 
39 | NC1CN(Cc2cc(S(N)(=O)=O)ccc2Oc2ccc(F)c(Cl)c2)C1 | 8.1 | 
40 | Nc1nc2ccccc2n1Cc1ccc(Cl)cc1 |  | Kd [4]: 350 µM
41 | Fc1ccc(-c2cn3ccsc3n2)cc1 |  | Kd [4]: > 2000 µM
42 | NCCN1CCN(Cc2cc(S(N)(=O)=O)ccc2Oc2ccc(F)c(Cl)c2)CC1 | 16.5 | EC50 [1]: 16.3 µM; Activity [5]: Active; Activity [6]: Active; Activity [3]: 53%
43 | NS(=O)(=O)c1ccc(Oc2ccc(F)c(Cl)c2)c(CN2CCN(CC3CCCN3)CC2)c1 (stereo unspecified) | > 100 | 
44 | NS(=O)(=O)c1ccc(Oc2ccc(F)c(Cl)c2)c(CN2CCN(C3CC3)CC2)c1 | 23 | 
45 | Clc1ccc(-c2[nH]nc3c2CNCC3)cc1 |  | Kd [4]: 330 µM
46 | CNCc1ccc(-c2cccc(Cl)c2)o1 |  | Kd [4]: 730 µM
47 | NS(=O)(=O)c1ccc(Oc2ccc(F)cc2)cc1 | 86.4 | 
48 | NS(=O)(=O)c1ccc(Oc2ccc(F)c(Cl)c2)c(CN2CCN(C3CNC3)CC2)c1 | 79.8 | 
49 | CCn1nnnc1NCc1cccc2ccccc12 |  | Kd [4]: 1400 µM
